Test results taken from ChEMBL document CHEMBL3627671, “Novel derivatives of nitro-substituted salicylic acids: Synthesis, antimicrobial activity and cytotoxicity” (Bioorg Med Chem, 2015).

What was measured:
Escherichia coli [1] = assay: Antibacterial activity against Escherichia coli CCM4517 after 24 hrs by microdilution broth method; assay type: functional; settings: CCM4517, 24 h
In short: (§1)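 Mueller-Hinton broth microdilution (modified M07-A07), pH 7.4 (±0.2). Compounds dissolved in DMSO, tested at final 500 to 0.49 µmol/L. Inoculum in sterile water matched to 0.5 McFarland. Incubated in the dark, humid atmosphere, 35 °C, read at 24 and 48 h visually and at 540 nm. MIC taken as ≥95% growth reduction (IC95) versus control.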

Lichtheimia corymbifera [2] = assay: Antifungal activity against Absidia corymbifera 272 after 24 hrs by microdilution broth method; assay type: functional; settings: Lichtheimia corymbifera, 272, 24 h
In short: (§2)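 CLSI M27-A3 broth microdilution in RPMI 1640 with glutamine, buffered to pH 7.0 with MOPS; DMSO diluent. Yeast inoculum 5 × 10^3 ± 0.2 CFU/mL. Moulds grown on Sabouraud agar 3–10 days before spore harvest, final inoculum 0.5-5 × 10^4 CFU/mL, checked in a Bürker chamber. Incubated dark, humid, 35 °C, read at 24 and 48 h visually and at 540 nm. MIC taken as ≥80% (yeasts) or ≥50% (filamentous) growth reduction versus control.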

Escherichia coli [3] = assay: Antibacterial activity against Escherichia coli CCM4517 after 48 hrs by microdilution broth method; assay type: functional; settings: CCM4517, 48 h; in short: as §1
Aspergillus fumigatus [4] = assay: Antifungal activity against Aspergillus fumigatus 231 after 48 hrs by microdilution broth method; assay type: functional; settings: Aspergillus fumigatus, 231, 48 h; in short: as §2
Mycobacterium avium [5] = assay: Antimycobacterial activity against Mycobacterium avium 330/80 after 21 days; assay type: functional; settings: 330/80, 504 h
Klebsiella pneumoniae [6] = assay: Antibacterial activity against Klebsiella pneumoniae D 11750/08 after 48 hrs by microdilution broth method; assay type: functional; settings: D 11750/08, 48 h; in short: as §1
Candida tropicalis [7] = assay: Antifungal activity against Candida tropicalis 156 after 48 hrs by microdilution broth method; assay type: functional; settings: Candida tropicalis, 156, 48 h; in short: as §2
Mycobacterium avium [8] = assay: Antimycobacterial activity against Mycobacterium avium 330/80 after 14 days; assay type: functional; settings: 330/80, 336 h
Mycobacterium kansasii [9] = assay: Antimycobacterial activity against Mycobacterium kansasii 6509/96 after 14 days; assay type: functional; settings: 6509/96, 336 h
In short: (§3)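 Šula's semisynthetic medium micromethod at 37 °C, read after 7, 14 and 21 days. The 1.0 McFarland suspension was diluted 10^-4. MIC determined. 6509/96 is a clinical isolate.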

Mycobacterium kansasii [10] = assay: Antimycobacterial activity against Mycobacterium kansasii 235/80 after 7 days; assay type: functional; settings: 235/80, 168 h; in short: as §3
Aspergillus fumigatus [11] = assay: Antifungal activity against Aspergillus fumigatus 231 after 24 hrs by microdilution broth method; assay type: functional; settings: Aspergillus fumigatus, 231, 24 h; in short: as §2
Enterococcus sp. [12] = assay: Antibacterial activity against Enterococcus sp. J 14365/08 after 24 hrs by microdilution broth method; assay type: functional; settings: J 14365/08, 24 h; in short: as §1
[13] = test system: Staphylococcus epidermidis; assay: Antibacterial activity against Staphylococcus epidermidis H 6966/08 after 48 hrs by microdilution broth method; assay type: functional; settings: H 6966/08, 48 h; in short: as §1
[14] = test system: Mycobacterium tuberculosis; assay: Antimycobacterial activity against Mycobacterium tuberculosis H37Rv 331/88 after 14 days; assay type: functional; settings: H37Rv 331/88, 336 h
Enterococcus sp. [15] = assay: Antibacterial activity against Enterococcus sp. J 14365/08 after 48 hrs by microdilution broth method; assay type: functional; settings: J 14365/08, 48 h; in short: as §1
[16] = Selectivity index, ratio of CI50 for human HepG2 cells to MIC100 for Mycobacterium tuberculosis H37Rv 331/88
Nakaseomyces glabratus [17] = assay: Antifungal activity against Candida glabrata 20/I after 48 hrs by microdilution broth method; assay type: functional; in short: as §2
Mycobacterium kansasii [18] = assay: Antimycobacterial activity against Mycobacterium kansasii 235/80 after 21 days; assay type: functional; settings: 235/80, 504 h; in short: as §3
Mycobacterium kansasii [19] = assay: Antimycobacterial activity against Mycobacterium kansasii 6509/96 after 7 days; assay type: functional; settings: 6509/96, 168 h; in short: as §3
Lichtheimia corymbifera [20] = assay: Antifungal activity against Absidia corymbifera 272 after 48 hrs by microdilution broth method; assay type: functional; settings: Lichtheimia corymbifera, 272, 48 h; in short: as §2
Pichia kudriavzevii [21] = assay: Antifungal activity against Candida krusei E28 after 48 hrs by microdilution broth method; assay type: functional; settings: E28, 48 h; in short: as §2
Staphylococcus aureus [22] = assay: Antibacterial activity against Staphylococcus aureus CCM 4516/08 after 24 hrs by microdilution broth method; assay type: functional; settings: CCM 4516/08, 24 h
Klebsiella pneumoniae [23] = assay: Antibacterial activity against ESBL-positive Klebsiella pneumoniae J 14368/08 after 24 hrs by microdilution broth method; assay type: functional; settings: J 14368/08, 24 h; in short: as §1
[24] = test system: Trichophyton mentagrophytes; assay: Antifungal activity against Trichophyton mentagrophytes 445 after 48 hrs by microdilution broth method; assay type: functional; settings: Trichophyton mentagrophytes, 445, 48 h
Staphylococcus aureus [25] = assay: Antibacterial activity against methicillin-resistant Staphylococcus aureus H 5996/08 after 48 hrs by microdilution broth method; assay type: functional; settings: H 5996/08, 48 h
[26] = test system: Trichophyton mentagrophytes; assay: Antifungal activity against Trichophyton mentagrophytes 445 after 24 hrs by microdilution broth method; assay type: functional; settings: Trichophyton mentagrophytes, 445, 24 h
HepG2 = assay: Cytotoxicity against human HepG2 cells after 24 hrs […]; assay type: cell-based; settings: HepG2, 24 h
Candida tropicalis [27] = assay: Antifungal activity against Candida tropicalis 156 after 24 hrs by microdilution broth method; assay type: functional; settings: Candida tropicalis, 156, 24 h; in short: as §2
Pseudomonas aeruginosa [28] = assay: Antibacterial activity against Pseudomonas aeruginosa CCM 1961 after 48 hrs by microdilution broth method; assay type: functional; settings: CCM 1961, 48 h; in short: as §1
[29] = test system: Mycobacterium tuberculosis; assay: Antimycobacterial activity against Mycobacterium tuberculosis H37Rv 331/88 after 21 days; assay type: functional; settings: H37Rv 331/88, 504 h
Pichia kudriavzevii [30] = assay: Antifungal activity against Candida krusei E28 after 24 hrs by microdilution broth method; assay type: functional; settings: E28, 24 h; in short: as §2
Klebsiella pneumoniae [31] = assay: Antibacterial activity against ESBL-positive Klebsiella pneumoniae J 14368/08 after 48 hrs by microdilution broth method; assay type: functional; settings: J 14368/08, 48 h; in short: as §1
Klebsiella pneumoniae [32] = assay: Antibacterial activity against Klebsiella pneumoniae D 11750/08 after 24 hrs by microdilution broth method; assay type: functional; settings: D 11750/08, 24 h; in short: as §1
Trichosporon asahii [33] = assay: Antifungal activity against Trichosporon asahii 1188 after 48 hrs by microdilution broth method; assay type: functional; settings: Trichosporon asahii, 1188, 48 h; in short: as §2
Staphylococcus aureus [34] = assay: Antibacterial activity against Staphylococcus aureus CCM 4516/08 after 48 hrs by microdilution broth method; assay type: functional; settings: CCM 4516/08, 48 h
Staphylococcus aureus [35] = assay: Antibacterial activity against methicillin-resistant Staphylococcus aureus H 5996/08 after 24 hrs by microdilution broth method; assay type: functional; settings: H 5996/08, 24 h
Trichosporon asahii [36] = assay: Antifungal activity against Trichosporon asahii 1188 after 24 hrs by microdilution broth method; assay type: functional; settings: Trichosporon asahii, 1188, 24 h; in short: as §2
Nakaseomyces glabratus [37] = assay: Antifungal activity against Candida glabrata 20/I after 24 hrs by microdilution broth method; assay type: functional; in short: as §2
[38] = test system: Staphylococcus epidermidis; assay: Antibacterial activity against Staphylococcus epidermidis H 6966/08 after 24 hrs by microdilution broth method; assay type: functional; settings: H 6966/08, 24 h; in short: as §1
Candida albicans [39] = assay: Antifungal activity against Candida albicans ATCC 44859 after 24 hrs by microdilution broth method; assay type: functional; settings: ATCC 44859, 24 h; in short: as §2
Candida albicans [40] = assay: Antifungal activity against Candida albicans ATCC 44859 after 48 hrs by microdilution broth method; assay type: functional; settings: ATCC 44859, 48 h; in short: as §2
Mycobacterium kansasii [41] = assay: Antimycobacterial activity against Mycobacterium kansasii 235/80 after 14 days; assay type: functional; settings: 235/80, 336 h; in short: as §3
Pseudomonas aeruginosa [42] = assay: Antibacterial activity against Pseudomonas aeruginosa CCM 1961 after 24 hrs by microdilution broth method; assay type: functional; settings: CCM 1961, 24 h; in short: as §1
Mycobacterium kansasii [43] = assay: Antimycobacterial activity against Mycobacterium kansasii 6509/96 after 21 days; assay type: functional; settings: 6509/96, 504 h; in short: as §3

O=C(Nc1cccc(C(F)(F)F)c1)c1ccc([N+](=O)[O-])cc1O
500 µM: MIC (Escherichia coli [1]) | MIC (Lichtheimia corymbifera [2]) | MIC (Escherichia coli [3]) | MIC (Klebsiella pneumoniae [6]) | MIC (Aspergillus fumigatus [11]) | MIC (Enterococcus sp. [15]) | MIC (Klebsiella pneumoniae [32])
1.95 µM: MIC (Staphylococcus aureus [25]) | MIC (Staphylococcus aureus [35]) | MIC [38]
16 µM: MIC (Mycobacterium kansasii [9]) | MIC (Mycobacterium kansasii [18]) | MIC (Mycobacterium kansasii [41]) | MIC (Mycobacterium kansasii [43])
2800 nM: IC50 (HepG2)
> 500 µM: MIC (Aspergillus fumigatus [4]) | MIC (Candida tropicalis [7]) | MIC (Nakaseomyces glabratus [17]) | MIC (Lichtheimia corymbifera [20]) | MIC (Pichia kudriavzevii [21]) | MIC (Klebsiella pneumoniae [23]) | MIC [24] | MIC [26] | MIC (Candida tropicalis [27]) | MIC (Pseudomonas aeruginosa [28]) | MIC (Klebsiella pneumoniae [31]) | MIC (Nakaseomyces glabratus [37]) | MIC (Candida albicans [39]) | MIC (Candida albicans [40]) | MIC (Pseudomonas aeruginosa [42])
0.35: Selectivity Index [16]
7.81 µM: MIC [13]
3.9 µM: MIC (Staphylococcus aureus [22]) | MIC (Staphylococcus aureus [34])
8 µM: MIC (Mycobacterium kansasii [10]) | MIC [14] | MIC (Mycobacterium kansasii [19]) | MIC [29]
250 µM: MIC (Enterococcus sp. [12]) | MIC (Pichia kudriavzevii [30]) | MIC (Trichosporon asahii [33])
62.5 µM: MIC (Mycobacterium avium [5]) | MIC (Mycobacterium avium [8]) | MIC (Trichosporon asahii [36])

O=C(Nc1ccc(C(F)(F)F)cc1)c1ccc([N+](=O)[O-])cc1O
31.2 µM: MIC (Lichtheimia corymbifera [2]) | MIC (Aspergillus fumigatus [4]) | MIC (Aspergillus fumigatus [11]) | MIC (Trichosporon asahii [33]) | MIC (Trichosporon asahii [36])
2 µM: MIC (Mycobacterium kansasii [10]) | MIC [14]
8 µM: MIC (Mycobacterium kansasii [9]) | MIC (Mycobacterium kansasii [18]) | MIC (Mycobacterium kansasii [43])
1200 nM: IC50 (HepG2)
32 µM: MIC (Mycobacterium avium [5]) | MIC (Mycobacterium avium [8])
125 µM: MIC (Pichia kudriavzevii [21]) | MIC [24] | MIC (Nakaseomyces glabratus [37])
500 µM: MIC (Escherichia coli [1]) | MIC (Escherichia coli [3]) | MIC (Klebsiella pneumoniae [6]) | MIC (Klebsiella pneumoniae [23]) | MIC (Klebsiella pneumoniae [31]) | MIC (Klebsiella pneumoniae [32])
7.81 µM: MIC [13] | MIC (Staphylococcus aureus [22]) | MIC (Staphylococcus aureus [34])
62.5 µM: MIC (Lichtheimia corymbifera [20]) | MIC [26] | MIC (Pichia kudriavzevii [30])
4 µM: MIC (Mycobacterium kansasii [19]) | MIC [29] | MIC (Mycobacterium kansasii [41])
0.3: Selectivity Index [16]
1.95 µM: MIC (Staphylococcus aureus [25]) | MIC (Staphylococcus aureus [35]) | MIC [38]
> 500 µM: MIC (Pseudomonas aeruginosa [28]) | MIC (Pseudomonas aeruginosa [42])
250 µM: MIC (Candida tropicalis [7]) | MIC (Enterococcus sp. [12]) | MIC (Enterococcus sp. [15]) | MIC (Nakaseomyces glabratus [17]) | MIC (Candida tropicalis [27]) | MIC (Candida albicans [39]) | MIC (Candida albicans [40])
